# Experimental data gathered from unrelated publications.
# Compare with care: the assays were run in different laboratories.
# Target: Serine/threonine-protein kinase pim-3 (PIM3, Homo sapiens, UniProt Q86V86)
Structure (SMILES),test,conditions,measurement,result
COc1cc(Cl)c(C(=O)N[C@@H](CN[C@H]2CC[C@@H](N)CC2)Cc2ccc(C#N)cc2)cc1-c1ccc(CN[C@H](C)c2ccc(C)cc2)o1,"enzyme activity, inhibitor",1 µM,remaining activity,84%
Nc1nc(Nc2ccccc2)sc1C(=O)c1c(F)cccc1F,"enzyme activity, inhibitor",10 µM,remaining activity,69%
CS(=O)(=O)NCC[C@H](NC(=O)c1cncc2c1cnn2-c1ccc(F)cc1)c1ccnc(S(C)(=O)=O)c1,"cell-free assay, competition with immobilised ligand",1 µM,remaining binding,100%
N#CCCc1ccc2c(c1)-c1[nH]c3ccc([N+](=O)[O-])cc3c1CC(=O)N2,cell-free assay,0.5 µM,remaining signal,70.9%
O=C(O)[C@@H]1[C@@H](Cn2nnc3ccccc3c2=O)CC[C@H]1C(=O)c1ccc(OCCC2CCOCC2)cc1,"cell-free assay, competition with immobilised ligand",1 µM,remaining binding,84%
Cn1c2c(c3ccc(Cl)c(Cl)c31)C(C#N)C1(CCNCC1)NC2=O (racemic),"thermal stability, DSF",10 µM,ΔTm,> 8 °C
O=C(N1CCS(=O)(=O)CC1)N1C[C@H](c2ccc(OC(F)(F)F)cc2)C[C@H](c2nc(C3CC3)no2)C1,"cell-free assay, competition with immobilised ligand",1 µM,remaining binding,100%
Cc1cc(NC(=O)c2cccc3cc(-c4cccc5[nH]nc(N)c45)ccc23)ccc1F,"enzyme activity, inhibitor",0.1 µM,activity vs control,113%
Cc1ccc(Nc2nccc(N(C)c3ccc4c(C)n(C)nc4c3)n2)cc1S(N)(=O)=O,"enzyme activity, inhibitor",0.5 µM,remaining activity,81.6%
O=C(Nc1cnn(-c2csc(C(=O)NC3COC3)c2)c1)Nc1ccccc1Cl,"enzyme activity, inhibitor",5 µM,remaining activity,61.2%
COc1cc(Nc2cnc(C#N)c(O[C@H](C)CN(C)C)n2)ncc1-c1cnn(C)c1,"enzyme activity, inhibitor, radiometric",1 µM,remaining activity,58%
CN(C)C(=O)Cn1cc(-c2nc([C@@](C)(c3ccc(-c4cnc(N)nc4)cc3)C3CC3)no2)cn1,"cell-free assay, competition with immobilised ligand",1 µM,remaining binding,96%
CCN(CC)c1ccc(C2=NNC(=O)CC2C)cc1[N+](=O)[O-] (stereo not drawn),"enzyme activity, inhibitor",10 µM,remaining activity,96%
O=C(Nc1cnn(-c2csc(C(=O)NC3COC3)c2)c1)Nc1c(F)cccc1Cl,"enzyme activity, inhibitor",5 µM,remaining activity,73.9%
CS(=O)(=O)Nc1cccc(-c2csc(NC(=O)CSc3nc4nccnc4c(=O)n3CCc3ccccc3)n2)c1,"enzyme activity, inhibitor",10 µM,inhibition,1%
Cn1c(=O)n(-c2ccc(C(C)(C)C#N)cc2)c2c3cc(-c4cnc5ccccc5c4)ccc3ncc21,"enzyme activity, inhibitor",10 µM,remaining activity,87%
CC(=O)N1CCC(c2ccc(C(=O)NC3=NCCN3)cc2C(F)(F)F)CC1,"cell-free assay, competition with immobilised ligand",1 µM,remaining binding,100%
CC(C)(O)[C@H]1CC[C@H](Nc2ccc3ncc(-c4cccc(C(F)(F)F)c4)n3n2)CC1,"enzyme activity, inhibitor",1 µM,remaining activity,3.14%
O=c1nc(-c2ccccn2)sc2ccccc12,"binding, competition with immobilised ligand",1 µM,remaining binding,100%
Oc1cccc(-c2nc(N3CCOCC3)c3oc4ncccc4c3n2)c1,"enzyme activity, inhibitor",10 µM,remaining activity,41%
Cc1ccc(NC(=O)c2ccc(C)c(C(F)(F)F)c2)cc1C#Cc1nn(C2CCC(O)CC2)c2ncnc(N)c12 (stereo not drawn),cell-free assay,10 µM,remaining signal,99%
CCC(=O)N[C@H]1CC[C@@H](C(=O)N(C)c2ccc(-c3nc4ccccc4o3)cc2)C1,"cell-free assay, competition with immobilised ligand",1 µM,remaining binding,100%
CNC(=O)c1cc(Oc2ccc(NC(=O)Nc3ccc(Cl)c(C(F)(F)F)c3)cc2)ccn1,"enzyme activity, inhibitor",0.3 µM,inhibition,-12%
O=C1NC(=O)c2cc(Nc3ccc(F)cc3)c(Nc3ccc(F)cc3)cc21,cell-free assay,0.5 µM,remaining signal,105%
Cc1cc(-n2nc(Cc3cc(F)cc(C(F)(F)F)c3)nc2C)ccc1C(N)=O,"cell-free assay, competition with immobilised ligand",1 µM,remaining binding,100%
CCCOc1ccc(OC)c(F)c1C(=O)c1ccc(C(=O)N[C@@H]2CNC[C@H]2NC(=O)c2ccc3[nH]ncc3c2)cc1,"enzyme activity, inhibitor",10 µM,remaining activity,97%
CC(C)(C)c1nc2c(s1)c1nc(N)ncc1c1ccc(NS(=O)(=O)c3c(F)cccc3F)c(F)c12,"enzyme activity, inhibitor, radiometric",1 µM,remaining activity,105%
